Fh CTSL1 inh = Fasciola hepatica cathepsin L1 inhibitors, primary screen, counter-screen for PFM18AAP inhibitor project, biochemical, QFRET, fluorogenic peptide substrate | inhibition, % at 5.96 µM | recombinant F. hepatica cathepsin L1, Z-Leu-Arg-MCA fluorescence | AID 1906, 2009 | 0.49% of 300,000 active;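 active = inhibition above the mean of all tested compounds plus 3 SD, set per screening campaign, cut at about 17% in these data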;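 note: 0% = plate median of test compound wells and 100% = 1 µM Z-Phe-Ala-diazomethylketone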
PAD4 inh = human PAD4 inhibitors, primary screen, biochemical, fluorescence polarization, 1536-well format. AID 485272, 2010. inhibition, % at 6.36 µM. recombinant PAD4, RCA probe fluorescence polarization. 0.41% of 330,000 active;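 active = percent inhibition above a cutoff equal to the mean of all tested compounds plus 3 SD, cut at about 15% in these data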;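 note: 0% = PAD4 with RCA probe and DMSO and 100% = probe without PAD4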
HKDC1 inh = HKDC1 hexokinase inhibitors, primary screen, biochemical, fluorescence, uHTS | 0.16% of 340,000 active | recombinant HKDC1, G6PDH/diaphorase resazurin coupled fluorescence | inhibition, % at 20 µM | Q2TB90;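 active = inhibition above about 35% when tested at 20 µM, limit read from the data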;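 note: plate controls were DMSO wells with enzyme for no effect and DMSO wells lacking enzyme for full effect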
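Assay system: recombinant HKDC1 hexokinase; detection: coupled resazurin fluorescence, excitation 525 nm, emission 613 nm; benchmarks: DMSO-plus-enzyme-mix negative control, buffer-substituted positive control; compound dosing: single 20 µM dose; schedule: 90 min at room temperature in dark; also added: glucose plus 1 mM ATP as hexokinase substrates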
GSTO1 inh = inhibitors of recombinant GSTO1, primary screen, counter-screen for RBBP9 inhibitor project, biochemical, fluorescence polarization; Glutathione S-transferase omega-1 (Homo sapiens), P78417; activity-based probe fluorescence polarization; inhibition, % at 5.96 µM; 1.1% of 300,000 active; AID 1974, 2009;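 active = inhibition above the campaign mean inhibition plus 3 SD, cut at about 35% in these data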;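 note: 0% = GSTO1-1 with DMSO and 100% = wells lacking GSTO1-1 enzyme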
Target sequence (P78417 whole entry, looked up): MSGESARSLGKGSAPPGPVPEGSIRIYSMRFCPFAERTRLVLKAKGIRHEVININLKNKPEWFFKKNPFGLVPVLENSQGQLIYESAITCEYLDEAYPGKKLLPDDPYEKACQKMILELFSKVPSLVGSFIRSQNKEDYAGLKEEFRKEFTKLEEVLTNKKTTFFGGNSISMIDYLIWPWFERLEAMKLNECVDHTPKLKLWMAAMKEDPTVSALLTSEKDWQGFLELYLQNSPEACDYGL
UCH37 inh = inhibitors of human UCH37 deubiquitinase, primary screen, biochemical, Ub-AMC cleavage, fluorescence; Ubiquitin carboxyl-terminal hydrolase isozyme L5 (Homo sapiens), Q9Y5K5; purified proteasome/UCH37; inhibition, % (no concentration beside the values); 0.33% of 330,000 active; AID 588478, 2011;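 active = mean inhibition over replicate wells above about 20%, limit read from the data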;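 note: 0% = compound-free wells with enzyme and 100% = wells lacking proteasome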
Target sequence (Q9Y5K5 whole entry, looked up): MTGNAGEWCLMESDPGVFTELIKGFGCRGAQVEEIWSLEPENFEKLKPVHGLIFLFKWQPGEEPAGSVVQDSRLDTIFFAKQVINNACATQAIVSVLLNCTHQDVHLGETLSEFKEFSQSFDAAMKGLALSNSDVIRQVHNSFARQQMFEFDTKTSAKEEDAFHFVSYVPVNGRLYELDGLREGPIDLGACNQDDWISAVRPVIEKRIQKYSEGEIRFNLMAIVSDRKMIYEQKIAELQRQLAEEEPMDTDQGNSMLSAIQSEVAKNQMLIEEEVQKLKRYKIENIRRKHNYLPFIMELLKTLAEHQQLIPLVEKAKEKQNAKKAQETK
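System: Proteasome-associated human UCH37 deubiquitinase; Input: 0.15 nM proteasome in added enzyme buffer; Also added: Ub-AMC substrate from 1 µM stock; Incubation: 30 min compound-proteasome preincubation then 25 min substrate reaction, room temperature; Detection: fluorescence, ex 355 nm, em 460 nm; Read-out: % inhibition of Ub-AMC cleavage fluorescence; Benchmarks: no-proteasome and no-compound wells.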
TDP2 inh = human TDP2 enzyme inhibitors, primary screen, biochemical, epi absorbance, recombinant enzyme; Tyrosyl-DNA phosphodiesterase 2 (Homo sapiens), O95551; AID 720702, 2013; 0.34% of 370,000 active; inhibition, % at 12.8 µM; T5PNP hydrolysis, p-nitrophenol absorbance 415 nm;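 active = inhibition above the mean of all tested compounds plus 3 SD, set per campaign, cut at about 25% in these data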;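 note: 0% = DMSO with enzyme and 100% = buffer with substrate but no TDP2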
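Material: recombinant human TDP2; quantity: TDP2 enzyme at 120 nM final; medium: Tris-HCl pH 7.5 with MgCl2; compound: single concentration, 12.8 µM nominal, with 1% DMSO; incubation: 2 h enzyme incubation at 37 °C; signal: epi absorbance; measure: percent inhibition; benchmarks: high control without enzyme, low control DMSO plus TDP2; repeats: singlicate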
Active calls of the source: *; x = no result shown. A selection: hits, their analogues and other compounds. The true share with any hit is near 1.6%.

SMILES	Fh CTSL1 inh	PAD4 inh	HKDC1 inh	GSTO1 inh	UCH37 inh	TDP2 inh
O=C(NN=Cc1cccnc1)c1cccc(NC(=O)c2cccc(Br)c2)c1	x	x	x	x	4.1	x
Oc1c(Cl)cc(Cl)cc1Sc1cc(Cl)cc(Cl)c1O	0.9	-3.4	x	56.6*	x	x
Clc1ccc(CONc2ncnc3nonc23)c(Cl)c1	18.3*	1.3	-8.4	8.0	5.2	3.4
CC(C)C[C@H]1CN=C(Nc2ccccc2)N1CC1CCCCCC1	19.6*	4.4	20.8	6.1	-0.7	-10.6
O=C(NN=Cc1cc2c(cc1Cl)OCO2)c1cccnc1	x	x	x	x	2.2	x
COc1cc(C(=O)C(=O)c2ccc(O)c(OC)c2)ccc1O	2.9	-4.8	-2.8	6.9	21.4*	-8.3
CC(C)OC(=O)CSc1nnc(-c2ccccn2)n1-c1ccccc1	-2.6	-3.5	1.4	36.6*	5.5	8.5
O=c1[nH]c(/C=C\c2ccc(O)c(Cl)c2)nc(O)c1[N+](=O)[O-]	9.0	-0.3	4.4	4.3	20.8*	-8.3
Nc1ccc(O)c2ccccc12	-0.6	9.5	x	61.9*	x	x
COc1cccc(N(CC(=O)NC2CCCC2)C(=O)CCC(=O)Nc2nccs2)c1	-0.3	1.9	-1.4	-3.2	1.2	-3.8
O=C1C(=O)N(CCS(=O)(=O)c2ccccc2)c2ccc(F)cc21	5.0	-6.1	17.9	35.9*	3.9	21.2
COc1ccc(NC(=O)CCl)cn1	16.8*	4.2	x	56.4*	x	x
O=c1[nH]c(/C=C\c2cccs2)nc(O)c1[N+](=O)[O-]	7.6	-4.5	-4.8	3.3	20.7*	-0.3
CCN(CC)CCN(C(=O)CCS(=O)(=O)c1ccccc1)c1nc2cc3c(cc2s1)OCO3	75.7*	-1.9	-6.6	-0.1	0.6	-5.5
NN=c1sc2ccccc2n1-c1ccccc1	x	x	x	x	3.7	x
CCNC(=S)NN=C(C)c1ccc2ccccc2c1	x	x	x	x	4.5	x
O=C(CCS(=O)(=O)c1ccccc1)N(CCCN1CCOCC1)c1nc2ccccc2s1	46.6*	-4.0	-7.8	-1.2	0.1	23.0
O=C(NC1CCCC1)C(c1ccc(N2CCOCC2)cc1)N(Cc1ccco1)C(=O)c1ccco1 (centres undefined)	-5.8	-5.7	-4.6	-6.6	-2.5	-8.8
COc1c(Cl)cc(Cl)cc1C=Nn1cnnc1	x	x	x	x	-3.2	x
Oc1ccccc1Oc1ncc(Br)c(N2CCOCC2)n1	5.8	-1.9	-5.9	10.2	3.0	-18.3
Cc1ccc(S(=O)(=O)NN=Cc2cccnc2)cc1	x	x	x	x	4.3	x
O=c1cc(N2CCc3ccccc3C2)[nH]c(=O)n1-c1ccccc1Cl	-4.0	0.0	0.2	-3.3	12.7	5.0
Cn1nc(-c2ccccc2)c(C=NO)c1Cl	x	x	x	x	0.1	x
CCOC(=O)Cc1csc(NC(=O)Nc2ccc(OC(F)(F)F)cc2)n1	2.3	-0.6	-3.1	-7.0	2.1	-3.2
Cc1ccccc1OCC(=O)NNC(=O)CCc1ccccc1	-19.0	-4.0	-6.1	4.7	5.0	-3.9
SMILES	Fh CTSL1 inh	PAD4 inh	HKDC1 inh	GSTO1 inh	UCH37 inh	TDP2 inh
CN(C)c1ccc(N=Cc2nc(-c3ccccc3)oc2OC(=O)c2cccc(Cl)c2)cc1	9.8	1.3	23.8	1.8	1.3	1.5
CN(/C=C/C(=C/C=[N+](C)c1ccccc1)OCCCS(=O)(=O)[O-])c1ccccc1	0.1	1.9	-7.5	1.0	21.1*	-6.1
O=C(NN=C/C=C/c1ccccc1[N+](=O)[O-])c1cccnc1	x	x	x	x	9.4	x
N=c1c2c(-c3ccccc3)c(-c3ccccc3)n(Cc3ccccc3)c2ncn1CCCn1ccnc1	-0.6	-2.1	8.6	11.1	23.6*	-1.9
CCN(CC)C(=O)C1=C(C)NC(=S)NC1c1cccs1 (centres undefined)	-1.8	-1.1	-8.7	-6.8	26.9*	-4.5
COc1ccc(CCCCCCOCc2ccccc2)cc1	x	-6.0	-0.4	x	0.4	-11.0
O=C(CCl)N(c1ccccc1)c1ccccc1	x	x	5.5	x	4.4	-1.4
COc1cc(C=NNC(=S)Nc2cccnc2)cc(OC)c1OC	x	x	x	x	4.8	x
COc1ccc(-c2cc(=O)[nH]c(=O)[nH]2)cc1	1.0	-3.8	-2.1	-11.5	3.0	6.9
O=C(CSc1nc2ccccc2o1)NN=Cc1ccco1	x	x	x	x	5.8	x
NC(=S)N/N=C/c1ccc(-c2cccc([N+](=O)[O-])c2)o1	24.8*	-2.4	6.2	4.5	x	-5.8
COc1ccc(/C=C2\SC(c3ccc(C)cc3)=NC2=O)cc1OC	-0.5	1.7	8.2	-5.1	-5.0	7.0
O=C(CNC(=O)C1COc2ccccc2O1)NN=Cc1cccc(O)c1 (centres undefined)	x	x	x	x	3.4	x
O=S1(=O)c2ccccc2N=NN1Cc1ccc(Cl)c(Cl)c1	6.6	-7.4	x	35.0*	x	x
CCOc1ccc(-c2c(C(=O)NN=Cc3ccccc3)nnn2-c2nonc2N)cc1	x	x	x	x	2.0	x
CC1=CC(=O)C(C(C)C)=CC1=NOS(=O)(=O)c1ccccc1	x	x	x	x	3.8	x
Cc1cc(SCC(=O)NN=Cc2ccc(C(=O)O)cc2)nc2ccccc12	x	x	x	x	7.9	x
CC(=O)N1c2ccc3ccccc3c2C2C=CCC2C1c1ccc(Br)cc1 (centres undefined)	-2.2	-9.2	x	-14.9	x	x
Cc1nc(N)sc1C(=O)NN=Cc1ccccc1[N+](=O)[O-]	x	x	x	x	2.8	x
CC(=NNC(=O)c1nnn(-c2nonc2N)c1CN(C)c1ccccc1)c1ccccn1	x	x	x	x	6.3	x
Cn1ccc2c(N3c4ccccc4CCc4ccccc43)cc3c(c21)C1CCC3C1 (centres undefined)	x	x	x	x	x	0.3
O=C(O)c1c2c(nc3ccc(S(=O)(=O)N4CCC(C(=O)NCc5ccc(Cl)cc5)CC4)cc13)CCCC2	20.4*	-2.2	-1.6	2.3	2.1	6.9
CCN1C(=O)C(C)SC1=NS(=O)(=O)c1ccc(Cl)s1 (centres undefined)	x	x	x	x	-3.1	x
COc1cc(/C=C2\S/C(=N/S(=O)(=O)c3ccc(C)cc3)NC2=O)c([N+](=O)[O-])cc1OC	6.8	-13.9	7.1	28.0	20.1*	-2.8
COc1cccc(/C=C/c2[nH]c(=O)[nH]c(=O)c2[N+](=O)[O-])c1O	-2.0	3.9	6.7	36.1*	8.6	-51.1
CCC1Oc2ccc(C)cc2N(CC(=O)N(Cc2ccc(C)o2)C2CCCC2)C1=O (centres undefined)	28.0*	3.6	4.3	-0.1	6.0	-15.3
COc1cc(NCCCCC(C)N)c2nccc(C)c2c1 (centres undefined)	x	x	x	x	x	8.7
CC1(OC(=O)C2CCCC2)C(=O)C=C2C=C(c3ccsc3)N(C(CO)CO)C=C2C1=O (centres undefined)	4.3	-10.0	19.8	9.7	3.4	20.2
Cc1ccc(S(=O)(=O)NN=C(c2ccccc2)c2cccnc2)cc1	x	x	x	x	5.4	x
CC(C)(C)c1nn2cnnc2n(N=Cc2ccccc2)c1=O	x	x	x	x	7.6	x
